Test results reported in ChEMBL document CHEMBL1833957, “P1-substituted symmetry-based human immunodeficiency virus protease inhibitors with potent antiviral activity against drug-resistant viruses” (J Med Chem, 2011).

Key:
[1] = system: Human immunodeficiency virus 1; assay: Antiviral activity against wild type HIV1 pNL4-3 infected in human MT4 cells assessed as inhibition of virus-induced cell death after 5 days by MTT assay in presence of 50% human serum; assay type: functional, organism-based; conditions: Human immunodeficiency virus 1, pNL4-3, MT4, 120 h
[2] = system: Human immunodeficiency virus 1; assay: Antiviral activity against HIV1 A17 harboring protease L10F, V32I, M46I, I47V, Q58E and I84V mutant infected in human MT4 cells assessed as inhibition of virus-induced cell death after 5 days by MTT assay relative to wild type HIV1 pNL4-3; assay type: functional
[3] = system: Human immunodeficiency virus 1; assay: Antiviral activity against HIV1 B26 harboring protease L33F, K45I, M46I, I50V, A71V and V82F mutant infected in human MT4 cells assessed as inhibition of virus-induced cell death after 5 days by MTT assay relative to wild type HIV1 pNL4-3; assay type: functional
[4] = system: Human immunodeficiency virus 1; assay: Antiviral activity against wild type HIV1 pNL4-3 infected in human MT4 cells assessed as inhibition of virus-induced cell death after 5 days by MTT assay; assay type: functional, organism-based; conditions: Human immunodeficiency virus 1, pNL4-3, MT4, 120 h
Method in brief: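 EC50 measured against wild-type virus in MT-4 cells, with no human serum added.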

[5] = system: Human immunodeficiency virus 1; assay: Antiviral activity against HIV1 isolate 1 harboring protease L10I, E35D, N37D, M46I, I54V, G57R, L63P, A71V, T74P, I84V, L90M, I93L mutant infected in human MT4 cells assessed as inhibition of virus-induced cell death after 5 days by MTT assay relative to wild type HIV1 pNL4-3; assay type: functional
[6] = system: Human immunodeficiency virus 1; assay: Antiviral activity against HIV1 harboring protease L10I, I13V, G16A, Q18H, L33F, N37D, M46I, I54V, G57R, Q61H,I62V, L63P, A71L, I72T, L76V, V77I, V82A, N88G, L90M, I93L mutant infected in human MT4 cells assessed as inhibition of virus-induced cell death after 5 days by MTT assay relative to wild type HIV1 pNL4-3; assay type: functional

SMILES	EC50 [1]	fold change (FC) [2]	fold change (FC) [3]	EC50 [4]	fold change (FC) [5]	fold change (FC) [6]
COC(=O)N[C@H](C(=O)N[C@@H](Cc1ccccc1)C[C@H](O)[C@H](Cc1ccc(-c2ccccc2)cc1)NC(=O)[C@@H](NC(=O)OC)C(C)(C)C)C(C)(C)C	95 nM	21	12	4 nM		
COC(=O)N[C@H](C(=O)N[C@@H](Cc1ccccc1)C[C@H](O)[C@H](Cc1ccc(-c2ccc(O)cc2)cc1)NC(=O)[C@@H](NC(=O)OC)C(C)(C)C)C(C)(C)C	71 nM	3	3	13 nM		
COC(=O)N[C@H](C(=O)N[C@@H](Cc1ccccc1)C[C@H](O)[C@H](Cc1ccc(-c2ccc(F)nc2)cc1)NC(=O)[C@@H](NC(=O)OC)C(C)(C)C)C(C)(C)C	14 nM	12	14	3 nM	58	7
Cc1cccc(C)c1OCC(=O)N[C@@H](Cc1ccccc1)[C@@H](O)C[C@H](Cc1ccccc1)NC(=O)[C@H](C(C)C)N1CCCNC1=O [LOPINAVIR]		59	211		62	234
COC(=O)N[C@H](C(=O)N[C@@H](Cc1ccccc1)C[C@H](O)[C@H](Cc1ccc(-c2ccnc(F)c2)cc1)NC(=O)[C@@H](NC(=O)OC)C(C)(C)C)C(C)(C)C	7 nM	10	10	2 nM	30	2
CNC(=O)c1cccc(-c2ccc(C[C@H](NC(=O)[C@@H](NC(=O)OC)C(C)(C)C)[C@@H](O)C[C@H](Cc3ccccc3)NC(=O)[C@@H](NC(=O)OC)C(C)(C)C)cc2)c1	842 nM	0.4	0.5	159 nM		
COC(=O)N[C@H](C(=O)N[C@@H](Cc1ccccc1)C[C@H](O)[C@H](Cc1ccc(-c2ccncc2)cc1)NC(=O)[C@@H](NC(=O)OC)C(C)(C)C)C(C)(C)C	34 nM	2	3	13 nM		
COC(=O)N[C@H](C(=O)N[C@@H](Cc1ccccc1)C[C@H](O)[C@H](Cc1ccc(-c2ccc(C#N)nc2)cc1)NC(=O)[C@@H](NC(=O)OC)C(C)(C)C)C(C)(C)C	23 nM	8	12	6 nM	16	3
COC(=O)N[C@H](C(=O)N[C@H](Cc1ccc(-c2ccccn2)cc1)C[C@H](O)[C@H](Cc1ccccc1)NC(=O)[C@@H](N1CCN(Cc2cccc(C(C)(C)O)n2)C1=O)C(C)(C)C)C(C)(C)C		3	7		57	2
COC(=O)N[C@H](C(=O)N[C@@H](Cc1ccccc1)C[C@H](O)[C@H](Cc1ccc(-c2cnccn2)cc1)NC(=O)[C@@H](NC(=O)OC)C(C)(C)C)C(C)(C)C	151 nM	7	4	54 nM		
COC(=O)N[C@H](C(=O)N[C@@H](Cc1ccccc1)C[C@H](O)[C@H](Cc1ccc(-c2cncnc2)cc1)NC(=O)[C@@H](NC(=O)OC)C(C)(C)C)C(C)(C)C	58 nM	41	74	2 nM		
